Measured values as given in ChEMBL document CHEMBL4673255, “Acylated 1H-1,2,4-Triazol-5-amines Targeting Human Coagulation Factor XIIa and Thrombin: Conventional and Microscale Synthesis, Anticoagulant Properties, and Mechanism of Action” (J Med Chem, 2020).
Calls of active or inactive are those of the source. The calls are words filed in the database; no cut-off is given here.

Columns and labels:
Plasma [1] = assay: Antiplatelet activity in […] assessed as inhibition of MDA-MB-231-induced platelet aggregation at 0.1 to 10 uM by light transmission aggregometry; assay type: functional; conditions: Homo sapiens, dose 0.1-10 µM
Plasma [2] = assay: Antiplatelet activity in […] assessed as inhibition of MDA-MB-231-induced platelet aggregation at 10 uM by light transmission aggregometry; assay type: functional; conditions: Homo sapiens
Coagulation factor X = Coagulation factor X (Homo sapiens, UniProt P00742); assay: Inhibition of human coagulation factor Xa using Boc-Ile-Glu-Gly-Arg-AMC as fluorogenic substrate at 5 uM measured at 1 min interval for 1 hr by fluorometric assay relative to control
CCF-STTG1 = assay: Cytotoxicity against human CCF-STTG1 cells assessed as reduction in cell viability at 100 uM incubated for 48 hrs by alamar blue assay relative to control; assay type: cell-based; conditions: ccf-sttg1, 48 h
Plasma [3] = assay: Antiplatelet activity in […] assessed as inhibition of MDA-MB-231-induced platelet aggregation by light transmission aggregometry; assay type: functional; conditions: Homo sapiens, dose 0.1-10 µM
Plasma [4] = assay: Antiplatelet activity in human platelet-rich plasma assessed as inhibition of MDA-MB-231 induced platelet activation by measuring reduction in ATP release preincubated for 20 mins followed by tumor cell addition and measured after 30 mins by luciferin-based luminescence assay; assay type: functional, cell-free; conditions: time 50.0 min
Summary of the method: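 Platelet activation measured as dense-granule ATP release by firefly luciferase bioluminescence. Compound-treated platelets were activated with MDA-MB-231 cells, thrombin or TRAP-6. TRAP-6-induced signal was set as 100%. Triplicate, mean ± SD.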

Plasma [5] = assay: Antiplatelet activity in […] assessed as inhibition of MDA-MB-231-induced platelet aggregation at 100 nM by light transmission aggregometry; assay type: functional; conditions: Homo sapiens

Coagulation factor X, sequence (P00742 41-179 limits assumed): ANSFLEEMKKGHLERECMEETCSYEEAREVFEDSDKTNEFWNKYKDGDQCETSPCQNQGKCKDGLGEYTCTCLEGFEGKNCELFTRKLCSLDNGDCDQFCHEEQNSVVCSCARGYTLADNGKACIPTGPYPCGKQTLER
Coagulation factor X, sequence (P00742 235-488 limits assumed): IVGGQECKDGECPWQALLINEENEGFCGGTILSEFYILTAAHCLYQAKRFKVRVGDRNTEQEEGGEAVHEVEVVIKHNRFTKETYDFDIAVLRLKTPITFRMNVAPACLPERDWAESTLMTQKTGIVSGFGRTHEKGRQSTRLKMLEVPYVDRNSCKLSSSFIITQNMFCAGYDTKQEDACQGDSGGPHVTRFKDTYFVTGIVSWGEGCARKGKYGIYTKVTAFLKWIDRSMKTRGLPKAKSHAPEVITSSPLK

Row | SMILES | inhibition (Plasma [1]) | inhibition (Plasma [2]) | inhibition (Coagulation factor X) [%] | Activity (CCF-STTG1) [%] | inhibition (Plasma [3]) | inhibition (Plasma [4]) | inhibition (Plasma [5])
1 | Nc1nc(-c2ccccn2)nn1C(=O)c1cccc2ccccc12 | inactive |  |  |  |  |  | 
2 | Nc1nc(-c2ccccn2)nn1C(=O)c1ccc2ccccc2c1 |  | Active | 48 | 36 | Dose-dependent effect | Dose-dependent effect | inactive
